{
  "source": "the RNAGym collection of RNA variant scans (doi:10.1126/science.aae0568)",
  "parents": {"B1": {"name": "tRNA (parent)", "chain": "GUUCCGUUGGCGUAAUGGUAACGCGUCUCCCUCCUAAGGAGAAGACUGCGGGUUCGAGUCCCGUACGGAACG"}},
  "note": "This sample holds only a part of the variants without activity.",
  "data": [
    {"variants_of": "B1", "test": "yeast fitness relative to wild type (ratio to wild type); higher = fitter; tRNA-Arg(CCU), competitive growth, 37 C, YPD", "summary_of_the_method": "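The tRNA-Arg(CCU) gene variants were made by chemical synthesis with a 3% per-site mutation rate at 69 sites and inserted at the native genomic locus of Saccharomyces cerevisiae. After pooling, the strains were competed in YPD at 37°C for 24 hours in six parallel replicates. Gene amplicons from the start population and each end population were read by 100-nucleotide paired-end sequencing, and Darwinian fitness relative to wild type was taken from genotype frequency changes. Genotypes needed ≥ 100 starting reads, and estimates < 0.5 were set to 0.5.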", "values": [
      {"variant": "GUUCCGUUGGCGUAAUGGUACCGUGUCUCCCACCUAAGGAGAAGACUGCGGGUUCGAGUCCGAUACGGAACG", "note": "[A21C C24U U32A C62G G63A]", "yeast fitness": "≤ 0.5"},
      {"variant": "GUUCCGUUGGCGUAAUGGUACCGCGUCUCCCUCCUAAGGGGAAGACUGCGGGUUCGAGUCCCGUACGGAACG", "note": "[A21C A40G]", "yeast fitness": 0.818},
      {"variant": "GUUCCGUUGGCGUAAUGGUACCGCGUCUCCCUCCUAAGGUGAAGACUGCGGGUUCGAGUCCCGUACGGAACG", "note": "[A21C A40U]", "yeast fitness": 0.807},
      {"variant": "GUUCCGUUGGCGUAAUGGUACCGCGUUUCCCUCCUAAGGAGAAGAGUACGGGUUCGAGUCCGGUACGCAACG", "note": "[A21C C27U C46G G48A C62G G68C]", "yeast fitness": "≤ 0.5"},
      {"variant": "GUUCCGUUGGCGUAAUGGUACCGCGUGAUCCUCUUAAGGAGAAGACUGCGGGUUCGAGUCCUCUACGGAACG", "note": "[A21C C27G U28A C29U C34U C62U G63C]", "yeast fitness": "≤ 0.5"},
      {"variant": "GUUCCGUUGGCGUAAUGGUACCGCGUCUUCCUCCUAAGGAGAAGUCUGCGGGUUCGAGUCCCGUACGGAACG", "note": "[A21C C29U A45U]", "yeast fitness": 0.521},
      {"variant": "GUUCCGUUGGCGUAAUGGUACCGCGUUUCCCUACUACGGAGAAGACUGCGGGUUCGAGUCCCGUACGGAACG", "note": "[A21C C27U C33A A37C]", "yeast fitness": 0.554},
      {"variant": "GUUCCGUUGGCGUAAUGGUACCGCGUCUACCUCCUAAGGAGAAGACUGCGGAUUGGCGUCCCGUACGGCACG", "note": "[A21C C29A G52A C55G A57C A69C]", "yeast fitness": "≤ 0.5"},
      {"variant": "GUUCCGUUGGCGUAAUGGUACCGCGUGUCCCUCCUAAGGAGAAGACUGCGGGUUCGAGUCCCGUACGGAACG", "note": "[A21C C27G]", "yeast fitness": 0.537},
      {"variant": "GUUCCGUUGGCGUAAUGGUACCGCGUUUCCCUCCUAAGGAGAAGACUGCGGGUUCGAGUCCCGUACGGAACG", "note": "[A21C C27U]", "yeast fitness": 0.774},
      {"variant": "GUUCCGUUGGCGUAAUGGUACCGCGUCUACCUCCUAAGGAGAAGACUGCGGCUUCGAGUCCCGUACGAAACG", "note": "[A21C C29A G52C G68A]", "yeast fitness": 0.664},
      {"variant": "GUUCCGUUGGCGUAAUGGUACCGCGUUUCCCUCCUAAGGAGAAGACAGCGGGUUCGAGUCCCGUACGGAACG", "note": "[A21C C27U U47A]", "yeast fitness": 0.545},
      {"variant": "GUUCCGUUGGCGUAAUGGUACGGCGUCUCCCUCCUAACGAGAAGACUGCGCGUUCGAGUCCCGUACGGAACG", "note": "[A21C C22G G38C G51C]", "yeast fitness": "≤ 0.5"},
      {"variant": "GUUCCGUUGGCGUAAUGGUACCGCGUCUACCUCCUAAGGAAAAGACUGCGGGUACGAGUCCCGUACGGAACG", "note": "[A21C C29A G41A U54A]", "yeast fitness": "≤ 0.5"},
      {"variant": "GUUCCGUUGGCGUAAUGGUACCGCGUCUCCCUCCUAGGGAGAAGACUGAGGGUUCGAGUGCCGUAAGGAACG", "note": "[A21C A37G C49A C60G C66A]", "yeast fitness": "≤ 0.5"},
      {"variant": "GUUCCGUUGGCGUAAUGGUACCGCGUCUCCCUCCUAAGGAGAAGACUGCGGGUUCGAGUCCCGUACGGACCG", "note": "[A21C A70C]", "yeast fitness": 0.798},
      {"variant": "GUUCCGUUGGCGUAAUGGUACUGCGUCUCCCUCCUAAGGAGAAGACUGCGGGUUCGAGUCCCGUACGGAACG", "note": "[A21C C22U]", "yeast fitness": 0.664},
      {"variant": "GUUCCGUUGGCGUAAUGGUACGGCGUCUCCCUCCUAAGGAGAAGACUGCGGGUUCGAGUCCCGUACGGAACG", "note": "[A21C C22G]", "yeast fitness": 0.564},
      {"variant": "GUUCCGUUGGCGUAAUGGUACCGCGUCUCCCUCCUAAGGAGAAGCCUGCGGGUUCGAGUCCCGUACGGAACG", "note": "[A21C A45C]", "yeast fitness": 0.73},
      {"variant": "GUUCCGUUGGCGUAAUGGUACCGCGUGUCCCUCCUAAGCAGAAGACUGCGGGUUCGAGUCCCGUACGGAACG", "note": "[A21C C27G G39C]", "yeast fitness": "≤ 0.5"},
      {"variant": "GUUCCGUUGGCGUAAUGGUACCGCGUUUCCCUUCUAAGGAGAAGACUGCGGGUUCGAGUCCCGUACGGAACG", "note": "[A21C C27U C33U]", "yeast fitness": 0.544},
      {"variant": "GUUCCGUUGGCGUAAUGGUACCGCGUCUCCCUCCUAAGGAGAAGCCUGUGGGUUCGAGUCCCGUACGGAACG", "note": "[A21C A45C C49U]", "yeast fitness": 0.582},
      {"variant": "GUUCCGUUGGCGUAAUGGUUACGCGUCUCCCUCCUAAGGAGAAGACUGCGGGUUCGAGUCCCGGACGGAACG", "note": "[A20U U64G]", "yeast fitness": 0.725},
      {"variant": "GUUCCGUUGGCGUAAUGGUACCGCGUUUCCCUCCUAAGGAGAAGACUGCGGGUUCGGGUCCCGUACGGAACG", "note": "[A21C C27U A57G]", "yeast fitness": 0.79},
      {"variant": "GUUCCGUUGGCGUAAUGGUACCGCGUCUCCCUCCUAAGGAGAAGACUGCGGGUUCGUGUCCUGUACGGAACG", "note": "[A21C A57U C62U]", "yeast fitness": "≤ 0.5"},
      {"variant": "GUUCCGUUGGCGUAAUGGUACGGCGUCUCCCUCCUAAGGAGAAGACUGCGGGUUCGAGUCCCGUACGGACCG", "note": "[A21C C22G A70C]", "yeast fitness": "≤ 0.5"},
      {"variant": "GUUCCGUUGGCGUAAUGGUACCGCGUCUCCCUCCUAAGGAGAAGACUGCGGGUUCGGGUCCCGUACGGAACG", "note": "[A21C A57G]", "yeast fitness": 0.708},
      {"variant": "GUUCCGUUGGCGUAAUGGUACCGCGUCUCCCUCCUAAGGAGAAGACUGCGGGUUCGCGUCCCGUACGGAACG", "note": "[A21C A57C]", "yeast fitness": 0.548},
      {"variant": "GUUCCGUUGGCGUAAUGGUACCGCGUAUCCCUCCUAAGGAGAAGACUGGGGGUUCGAGUCCCGUACGGAACG", "note": "[A21C C27A C49G]", "yeast fitness": 0.54},
      {"variant": "GUUCCGUUGGCGUAAUGGUACAGCGUCUUCCUCCUAAGGAGAAGACUGGGGGUUCGAGUCCCGUACGGAACG", "note": "[A21C C22A C29U C49G]", "yeast fitness": "≤ 0.5"},
      {"variant": "GUUCCGUUGGCGUAAUGGUACCGCGUCUUCCUCCUAAGGAGAAGACUGCGGGUUCGCGUCCCGUACGGAACG", "note": "[A21C C29U A57C]", "yeast fitness": 0.558},
      {"variant": "GUUCCGUUGGCGUAAUGGUUACGCGUCUCCCUCCUAAGGAGAAGACGGCGGGUUCGAGUCCCGUACGGAACG", "note": "[A20U U47G]", "yeast fitness": 0.611},
      {"variant": "GUUCCGUUGGCGUAAUGGUACUGCGUCUCCUUUCUAAGGAGAAGACUGCGGGUUCGAGUCCAGUACGGAACG", "note": "[A21C C22U C31U C33U C62A]", "yeast fitness": 0.61},
      {"variant": "GUUCCGUUGGCGUAAUGGUACAGCGUCUCCCUCCUAAGGAGAAGACUGCGGGUUCGAGUUCCGUACGGAACG", "note": "[A21C C22A C60U]", "yeast fitness": "≤ 0.5"},
      {"variant": "GUUCCGUUGGCGUAAUGGUACCGCGUCUCCCUCCUCAGGAGAAGACUGCGGGUUCAAGUCCCGUACGGAACG", "note": "[A21C A36C G56A]", "yeast fitness": 0.562},
      {"variant": "GUUCCGUUGGCGUAAUGGUACCGCGUCUCCCUCCUAAGGAGAAGUCUGCGGCUUCGAGUCCCGUACGGAACG", "note": "[A21C A45U G52C]", "yeast fitness": 0.581},
      {"variant": "GUUCCGUUGGCGUAAUGGUACCGCGUAUCCCUUCUAAGGAGAAGACUGCGGGUUCGAGUCCCGUACGGAACG", "note": "[A21C C27A C33U]", "yeast fitness": 0.906},
      {"variant": "GUUCCGUUGGCGUAAUGGUACCGUGUCUCCCUCCUAAGGAGAAGAUUGCGGGUUCGAGUUCCGUACGGAACG", "note": "[A21C C24U C46U C60U]", "yeast fitness": "≤ 0.5"}
    ]}
  ]
}
